Key:
[1] = molecular target: CYP3A4 (Homo sapiens, UniProt P08684); experiment: Inhibition of CYP3A4 in human liver microsomes assessed as remaining activity at 10 uM using midazolam as substrate preincubated for 5 mins followed by addition of NADPH regenerating system and measured after 15 mins by LC-MS/MS analysis relative to control; format: ADME; conditions: probe midazolam, read-out: Activity
Method in brief: (§1)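 Human liver microsomes (0.25 mg/mL) in 0.1 M phosphate buffer with test article at 0 or 10 μM and substrate cocktail, preincubated 5 min at 37 °C. Cocktail A: phenacetin 50 μM, coumarin 2.5 μM, S-mephenytoin 100 μM, dextromethorphan 5 μM, midazolam 2.5 μM. Cocktail B: bupropion 50 μM, amodiaquine 2.5 μM, tolbutamide 100 μM, chlorzoxazone 50 μM. NADPH system added, then 15 min at 37 °C; acetonitrile quench, LC-MS/MS.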

[2] = Protein binding in rat plasma at 10 uM after 4 hrs by rapid equilibrium dialysis method; format: ADME, cell-free; conditions: read-out: PPB (converted)
Method in brief: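 Rapid equilibrium dialysis of human or rat plasma dosed at 10 μM against PBS pH 7.4, 4 h at 37 °C. Plasma and buffer aliquots were matrix-matched with blank buffer or plasma, precipitated with acetonitrile containing chlorpropamide internal standard, and analysed by LC-MS/MS. Dexamethasone and warfarin served as positive controls.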

[3] = Efflux ratio of apparent permeability from basolateral to apical side over apical to basolateral side in human Caco2 cells at 25 uM; format: ADME, cell-based; conditions: Caco-2
[4] = molecular target: CYP2C19 (Homo sapiens, UniProt P33261); experiment: Inhibition of CYP2C19 in human liver microsomes assessed as remaining activity at 10 uM using S-mephenytoin as substrate preincubated for 5 mins followed by addition of NADPH regenerating system and measured after 15 mins by LC-MS/MS analysis relative to control; format: ADME; conditions: probe S-mephenytoin, read-out: Activity; method in brief: as §1
[5] = Metabolic stability in human liver microsomes assessed as parent compound remaining at 1 uM preincubated for 5 mins followed by addition of NADPH regenerating system and measured after 30 mins by LC-MS/MS method; format: ADME, microsome; conditions: read-out: Stability
Method in brief: (§2)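 Liver microsomes (0.5 mg/mL; human, dog or mouse) in 0.1 M phosphate buffer with test article at 1 μM, preincubated 5 min at 37 °C. NADPH regenerating system added, then 30 min at 37 °C. Acetonitrile with chlorpropamide internal standard added, sample centrifuged, supernatant analysed by LC-MS/MS.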

[6] = Metabolic stability in rat liver microsomes assessed as parent compound remaining at 1 uM preincubated for 5 mins followed by addition of NADPH regenerating system and measured after 30 mins by LC-MS/MS method; format: ADME, microsome; conditions: read-out: Stability
Method in brief: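 Liver microsomes (0.5 mg/mL) in 0.1 M phosphate buffer with test article at 1 μM. Preincubated 5 min at 37 °C, then NADPH regeneration system added and incubated 30 min at 37 °C. Quenched with acetonitrile containing chlorpropamide internal standard and centrifuged; supernatant analysed by LC-MS/MS for % parent remaining. Verapamil served as positive control.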

[7] = Metabolic stability in rat plasma assessed as parent compound remaining at 10 uM after 120 mins by LC-MS/MS method; format: ADME, cell-free; conditions: read-out: Stability
Method in brief: (§3)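 Rat plasma spiked with test article at 10 μM and incubated at 37 °C, sampled at 0, 30 and 120 min. Acetonitrile containing chlorpropamide internal standard added, then vortexed and centrifuged at 4 °C; supernatant quantified by LC-MS/MS as % remaining. Procaine and diltiazem served as positive controls.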

[8] = Lipophilicity, log P of the compound in neutral form; format: physicochemical; conditions: octanol/water
[9] = Metabolic stability in human plasma assessed as parent compound remaining at 10 uM after 120 mins by LC-MS/MS method; format: ADME, cell-free; conditions: read-out: Stability
Method in brief: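 Human plasma spiked with test article at 10 μM and incubated at 37 °C for 0, 30 and 120 min. Acetonitrile with chlorpropamide internal standard added, sample centrifuged at 4 °C, supernatant analysed by LC-MS/MS; result given as percent remaining.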

[10] = molecular target: CYP2E1 (Homo sapiens, UniProt P05181); experiment: Inhibition of CYP2E1 in human liver microsomes assessed as remaining activity at 10 uM using chlorzoxazone as substrate preincubated for 5 mins followed by addition of NADPH regenerating system and measured after 15 mins by LC-MS/MS analysis relative to control; format: ADME; conditions: probe chlorzoxazone, read-out: Activity; method in brief: as §1
[11] = molecular target: CYP2D6 (Homo sapiens, UniProt P10635); experiment: Inhibition of CYP2D6 in human liver microsomes assessed as remaining activity at 10 uM using dextromethorphan as substrate preincubated for 5 mins followed by addition of NADPH regenerating system and measured after 15 mins by LC-MS/MS analysis relative to control; format: ADME; conditions: probe dextromethorphan, read-out: Activity; method in brief: as §1
[12] = Apparent permeability across basolateral to apical side in human Caco2 cells at 25 uM measured every 15 mins for 60 mins by LC-MS/MS method; format: ADME, cell-based; conditions: Caco-2
Method in brief: (§4)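 Caco-2 cells were seeded at 1×10^6 per 12-well transwell and grown 3 weeks. Test article was 25 μM in HBSS transport buffer (10 mM glucose, 4 mM bicarbonate, 1 mM HEPES, pH 7.4), added to the apical or basolateral side. Incubated 60 min at 37 °C with sampling every 15 min; LC-MS/MS read-out.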

[13] = Metabolic stability in mouse liver microsomes assessed as parent compound remaining at 1 uM preincubated for 5 mins followed by addition of NADPH regenerating system and measured after 30 mins by LC-MS/MS method; format: ADME, microsome; conditions: read-out: Stability; method in brief: as §2
[14] = Metabolic stability in rat plasma assessed as parent compound remaining at 10 uM after 30 mins by LC-MS/MS method; format: ADME, cell-free; conditions: read-out: Stability; method in brief: as §3
[15] = molecular target: T1, CYP2B6 (Homo sapiens, UniProt P20813); experiment: Inhibition of CYP2B6 in human liver microsomes assessed as remaining activity at 10 uM using bupropion as substrate preincubated for 5 mins followed by addition of NADPH regenerating system and measured after 15 mins by LC-MS/MS analysis relative to control; format: ADME; conditions: probe bupropion, read-out: Activity; method in brief: as §1
T1 sequence (P20813 whole entry): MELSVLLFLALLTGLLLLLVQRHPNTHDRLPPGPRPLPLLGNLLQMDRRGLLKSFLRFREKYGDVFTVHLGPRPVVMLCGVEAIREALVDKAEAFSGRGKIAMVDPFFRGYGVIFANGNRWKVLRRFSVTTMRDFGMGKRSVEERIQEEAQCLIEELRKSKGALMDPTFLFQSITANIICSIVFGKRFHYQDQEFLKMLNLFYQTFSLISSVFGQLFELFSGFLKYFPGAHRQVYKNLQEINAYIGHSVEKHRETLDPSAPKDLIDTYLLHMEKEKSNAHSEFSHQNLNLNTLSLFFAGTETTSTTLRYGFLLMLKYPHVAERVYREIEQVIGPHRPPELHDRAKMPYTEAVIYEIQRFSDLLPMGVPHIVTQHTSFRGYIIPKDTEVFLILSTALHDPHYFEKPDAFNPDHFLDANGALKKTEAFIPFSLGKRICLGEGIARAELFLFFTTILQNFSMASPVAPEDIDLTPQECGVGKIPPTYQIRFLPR

[16] = Apparent permeability across apical to basolateral side in human Caco2 cells at 25 uM measured every 15 mins for 60 mins by LC-MS/MS method; format: ADME, cell-based; conditions: Caco-2; method in brief: as §4

Chain of CYP2E1 (P05181 whole entry): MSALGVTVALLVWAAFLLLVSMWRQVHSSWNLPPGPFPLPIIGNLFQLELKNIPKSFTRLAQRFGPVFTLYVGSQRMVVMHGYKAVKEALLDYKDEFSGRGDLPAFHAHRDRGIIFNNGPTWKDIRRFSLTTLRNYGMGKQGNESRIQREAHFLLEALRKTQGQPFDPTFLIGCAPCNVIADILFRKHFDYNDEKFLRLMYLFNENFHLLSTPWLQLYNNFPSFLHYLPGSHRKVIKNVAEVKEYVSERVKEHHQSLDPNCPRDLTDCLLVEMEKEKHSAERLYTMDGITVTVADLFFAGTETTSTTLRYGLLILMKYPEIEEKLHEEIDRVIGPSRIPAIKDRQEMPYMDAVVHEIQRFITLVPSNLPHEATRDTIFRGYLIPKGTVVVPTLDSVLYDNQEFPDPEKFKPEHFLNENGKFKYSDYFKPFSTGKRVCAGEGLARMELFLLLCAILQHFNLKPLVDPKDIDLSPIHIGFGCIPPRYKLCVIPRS
Chain of CYP2D6 (P10635 whole entry): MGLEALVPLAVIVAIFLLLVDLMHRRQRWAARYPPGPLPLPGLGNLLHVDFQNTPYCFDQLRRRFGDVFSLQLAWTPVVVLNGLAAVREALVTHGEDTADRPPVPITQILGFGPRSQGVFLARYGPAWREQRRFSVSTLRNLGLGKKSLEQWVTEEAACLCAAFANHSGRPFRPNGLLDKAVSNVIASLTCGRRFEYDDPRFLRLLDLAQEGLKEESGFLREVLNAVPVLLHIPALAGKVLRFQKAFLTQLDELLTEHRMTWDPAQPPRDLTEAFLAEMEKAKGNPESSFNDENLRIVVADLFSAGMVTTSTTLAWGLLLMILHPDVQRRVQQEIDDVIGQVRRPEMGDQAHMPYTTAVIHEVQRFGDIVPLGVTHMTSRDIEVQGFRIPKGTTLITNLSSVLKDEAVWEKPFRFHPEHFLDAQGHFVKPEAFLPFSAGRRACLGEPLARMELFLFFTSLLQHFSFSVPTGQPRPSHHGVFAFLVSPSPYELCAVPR
Chain of CYP2C19 (P33261 whole entry): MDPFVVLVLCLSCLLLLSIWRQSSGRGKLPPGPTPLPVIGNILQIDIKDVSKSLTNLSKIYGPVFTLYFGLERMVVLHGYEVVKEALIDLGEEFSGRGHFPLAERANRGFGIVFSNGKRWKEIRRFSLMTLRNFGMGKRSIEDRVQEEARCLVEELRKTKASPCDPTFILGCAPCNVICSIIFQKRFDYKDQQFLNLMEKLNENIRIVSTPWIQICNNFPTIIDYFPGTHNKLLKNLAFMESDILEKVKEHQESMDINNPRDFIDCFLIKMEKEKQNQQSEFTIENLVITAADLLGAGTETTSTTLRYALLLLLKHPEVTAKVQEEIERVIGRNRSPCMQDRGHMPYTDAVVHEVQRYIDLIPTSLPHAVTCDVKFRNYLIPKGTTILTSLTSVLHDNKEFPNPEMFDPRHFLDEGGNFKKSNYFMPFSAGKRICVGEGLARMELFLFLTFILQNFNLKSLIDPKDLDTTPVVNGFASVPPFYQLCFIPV
Chain of CYP3A4 (P08684 whole entry): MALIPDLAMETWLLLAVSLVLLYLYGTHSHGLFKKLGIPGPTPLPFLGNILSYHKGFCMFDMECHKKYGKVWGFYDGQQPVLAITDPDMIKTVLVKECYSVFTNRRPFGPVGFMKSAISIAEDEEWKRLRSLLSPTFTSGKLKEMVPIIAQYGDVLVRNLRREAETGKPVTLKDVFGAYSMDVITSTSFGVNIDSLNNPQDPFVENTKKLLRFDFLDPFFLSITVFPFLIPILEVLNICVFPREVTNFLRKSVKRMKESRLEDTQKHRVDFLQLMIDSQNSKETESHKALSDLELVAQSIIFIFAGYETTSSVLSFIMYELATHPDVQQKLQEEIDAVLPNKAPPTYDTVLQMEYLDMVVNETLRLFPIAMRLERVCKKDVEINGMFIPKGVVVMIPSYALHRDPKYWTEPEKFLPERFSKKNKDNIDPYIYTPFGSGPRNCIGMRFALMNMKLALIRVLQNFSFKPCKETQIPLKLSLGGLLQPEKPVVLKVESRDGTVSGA

activity at 0.25 h, 10 µM [1] [%] | fraction unbound at 4 h, 10 µM [2] | efflux ratio at 25 µM [3] | activity at 0.25 h, 10 µM [4] [%] | remaining at 0.5 h, 1 µM [5] [%] | remaining at 0.5 h, 1 µM [6] [%] | remaining at 2 h, 10 µM [7] [%] | logP [8] | remaining at 2 h, 10 µM [9] [%] | activity at 0.25 h, 10 µM [10] [%] | activity at 0.25 h, 10 µM [11] [%] | Papp B→A at 1 h, 25 µM [12] [×10⁻⁶ cm/s] | remaining at 0.5 h, 1 µM [13] [%] | remaining at 0.5 h, 10 µM [14] [%] | activity at 0.25 h, 10 µM [15] [%] | Papp A→B at 1 h, 25 µM [16] [×10⁻⁶ cm/s] | Compound
33.2 | 0.142 | 1.17 | 55.8 | 6 | 2.4 | > 100 | 3.69 | 98.6 | 59.8 | 90.3 | 15.7 | 3.2 | > 100 | 92 | 13.4 | CN(c1ncnc2[nH]ccc12)[C@H]1CN(S(=O)(=O)c2cccc(C#N)c2)CC12CC2
89.7 | 0.813 | 2.78 | 66 | 94.6 | 84.8 | 89.6 | 1.69 | 98.5 | 50.3 | 91.6 | 18.5 | 84.9 | 98.4 | 91.5 | 6.6 | CN(c1ncnc2[nH]ccc12)[C@H]1CN(C(=O)CC#N)CC12CC2
95.4 | 0.505 | 1.01 | 93.8 | 79.7 | 22.9 | > 100 | 2.07 | > 100 | 63.9 | > 100 | 25.6 | 33.9 | > 100 | > 100 | 25.4 | CCS(=O)(=O)N1C[C@H](N(C)c2ncnc3[nH]ccc23)C2(CC2)C1
